Test results from ChEMBL document CHEMBL1140336, “Synthesis, structure-activity relationships, and biological evaluation of fatty alcohol phosphates as lysophosphatidic acid receptor ligands, activators of PPARgamma, and inhibitors of autotaxin” (J Med Chem, 2005).
Values belong to the molecule of their own block, whether it stands above or below them.

Columns and labels:
Homo sapiens [1] = species on record: Homo sapiens; test: Concentration of compound (after 5 min of addition) that induce LPA expressed in human platelets; type: functional
How it was run: (§1)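 Washed human platelets, aspirin-treated and isolated with apyrase, at 4 × 10^5/μL in HEPES buffer pH 7.4, stirred at 37 °C. Lipids given as BSA complexes (4:1). Shape change read as the fall in light transmission in an aggregometer. […] Mean ± SD across different donors.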

Homo sapiens [2] = species on record: Homo sapiens; test: Maximal shape change of human platelets induced by the compound; type: functional; how it was run: as §1
Homo sapiens [3] = species on record: Homo sapiens; test: Inhibitory concentration of compound (after 5 min of incubation) against LPA human platelets
[4] = target: T1, Lysophosphatidic acid receptor 1 (Homo sapiens, UniProt Q92633); test: (§2) Inhibition of LPA-induced calcium transients in RH7777 rat hepatoma cells expressing LPA1 receptor; No effect; type: functional, cell-based
How it was run: (§3)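 Fura-2 Ca2+ assay. RH7777 cells stably expressing LPA1, LPA2 or LPA3, or PC-3 cells (endogenous LPA1-3), seeded at 50000 cells/well on poly-D-lysine and grown overnight. Serum-starved in modified Krebs, pH 7.4, for 6-8 h (PC-3: 12 h), then Fura-2 AM loaded for 35 min. Compound added at 15 s; wells read 80-120 s. Transient taken as peak minus baseline 340/380 ratio. Antagonism: LPA 18:1 coapplied; highest concentration 30 μM.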

[5] = target: T1, Lysophosphatidic acid receptor 1; test: (§4) Inhibition of LPA-induced calcium transients in RH7777 rat hepatoma cells expressing LPA1 receptor; type: functional, cell-based; how it was run: as §3
[6] = target: T2, Lysophosphatidic acid receptor 2 (Homo sapiens, UniProt Q9HBW0); test: Inhibition of LPA-induced calcium transients in RH7777 rat hepatoma cells expressing LPA2 receptor; No effect; type: functional, cell-based; how it was run: as §3
[7] = target: T3, Lysophosphatidic acid receptor 3 (Homo sapiens, UniProt Q9UBY5); test: Inhibition of LPA-induced calcium transients in RH7777 rat hepatoma cells expressing LPA3 receptor; No effect; type: functional, cell-based; how it was run: as §3
T3 sequence (Q9UBY5 whole entry): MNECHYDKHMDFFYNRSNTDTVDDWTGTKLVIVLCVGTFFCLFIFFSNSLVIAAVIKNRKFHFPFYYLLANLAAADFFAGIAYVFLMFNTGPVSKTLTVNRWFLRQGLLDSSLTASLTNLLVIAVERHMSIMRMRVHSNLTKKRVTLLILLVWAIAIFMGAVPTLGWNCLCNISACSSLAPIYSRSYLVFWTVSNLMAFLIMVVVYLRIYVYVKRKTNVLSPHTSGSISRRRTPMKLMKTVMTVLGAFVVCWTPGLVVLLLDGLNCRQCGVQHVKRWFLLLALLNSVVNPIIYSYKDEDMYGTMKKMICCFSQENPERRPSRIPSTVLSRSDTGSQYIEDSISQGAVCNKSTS

[8] = Inhibition of LPA-induced calcium transients in PC-3 cells; type: functional, cell-based, Homo sapiens
How it was run: (§5)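 PC-3 human prostate cancer cells, which express LPA1-3 endogenously, 50000 cells/well. Serum-starved 12 h in modified Krebs, loaded with Fura-2 AM, read in a FlexStation. Ca2+ transient = 340/380 ratio peak minus baseline. Agonism (Emax as % of maximal LPA 18:1 response) and inhibition of LPA-induced transients were measured.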

[9] = Binding affinity for Lysophosphatidic acid receptor in PC-3 cells; type: cell-based, Homo sapiens; how it was run: as §3
[10] = target: T3, Lysophosphatidic acid receptor 3; test: Binding affinity for Lysophosphatidic acid receptor 3 expressed in RH7777 rat hepatoma cells; type: cell-based; how it was run: as §3
[11] = target: T3, Lysophosphatidic acid receptor 3; test: (§6) Inhibition of LPA-induced calcium transients in RH7777 rat hepatoma cells expressing LPA3 receptor; type: functional, cell-based; how it was run: as §3
[12] = target: T1, Lysophosphatidic acid receptor 1; test: as §2; type: functional, cell-based; remark: listed apart in the source
[13] = target: T2, Lysophosphatidic acid receptor 2; test: (§7) Inhibition of LPA-induced calcium transients in RH7777 rat hepatoma cells expressing LPA2 receptor; type: functional, cell-based
[14] = target: T1, Lysophosphatidic acid receptor 1; test: as §4; type: functional, cell-based; remark: listed apart in the source
[15] = target: T3, Lysophosphatidic acid receptor 3; test: as §6; type: functional, cell-based; remark: listed apart in the source
[16] = Percent maximal efficacy in PC-3 cells; type: functional, Homo sapiens; how it was run: as §5
[17] = target: T2, Lysophosphatidic acid receptor 2; test: Binding affinity for Lysophosphatidic acid receptor 2 expressed in RH7777 rat hepatoma cells; type: cell-based
[18] = target: T2, Lysophosphatidic acid receptor 2; test: as §7; type: functional, cell-based; how it was run: as §3; remark: listed apart in the source
[19] = target: T1, Lysophosphatidic acid receptor 1; test: Binding affinity for Lysophosphatidic acid receptor 1 expressed in RH7777 rat hepatoma cells; type: cell-based; how it was run: as §3
[20] = Homo sapiens, PC-3, read-out: IC50

T1 sequence (Q92633 whole entry): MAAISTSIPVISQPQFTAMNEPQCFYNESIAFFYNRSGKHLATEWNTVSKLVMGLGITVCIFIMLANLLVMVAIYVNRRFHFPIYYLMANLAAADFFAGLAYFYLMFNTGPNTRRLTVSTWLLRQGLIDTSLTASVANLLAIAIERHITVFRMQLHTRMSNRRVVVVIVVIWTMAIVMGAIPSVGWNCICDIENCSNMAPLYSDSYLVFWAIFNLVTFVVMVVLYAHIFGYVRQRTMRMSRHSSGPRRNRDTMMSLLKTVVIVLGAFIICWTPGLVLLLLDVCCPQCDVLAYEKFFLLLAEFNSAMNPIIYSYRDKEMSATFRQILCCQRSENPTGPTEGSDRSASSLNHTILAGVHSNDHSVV
T2 sequence (Q9HBW0 whole entry): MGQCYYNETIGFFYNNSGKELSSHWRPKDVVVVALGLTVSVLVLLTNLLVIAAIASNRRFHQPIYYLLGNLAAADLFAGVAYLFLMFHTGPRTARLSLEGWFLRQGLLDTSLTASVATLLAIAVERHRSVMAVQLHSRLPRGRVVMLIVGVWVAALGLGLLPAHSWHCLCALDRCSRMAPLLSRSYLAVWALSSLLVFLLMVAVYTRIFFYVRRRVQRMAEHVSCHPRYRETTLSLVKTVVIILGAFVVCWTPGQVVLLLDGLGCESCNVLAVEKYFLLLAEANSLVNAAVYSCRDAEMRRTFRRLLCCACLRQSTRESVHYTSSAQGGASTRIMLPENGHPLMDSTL

Compound: CCCCCCCCCCCCCCCC(=O)OC[C@@H](O)COP(=O)(O)O
EC50 (Homo sapiens [1]): 10 nM
Emax (Homo sapiens [2]): 120%
IC50 (Homo sapiens [3]): 17 nM

Compound: CCCCCCCCCCCCCCC(F)(F)P(=O)(O)O
EC50 [4]: Not Active
IC50 [6]: Not Active
EC50 [7]: Not Active

Compound: CCCCCCCCCCP(=O)(O)O
EC50 [4]: Not Active
Ki [10]: 680 nM
IC50 [11]: 1200 nM
IC50 [12]: Not Active
EC50 [6]: Not Active
IC50 [6]: Not Active
EC50 [7]: Not Active
IC50 [8, 20]: 3120 nM
Ki [9]: 1500 nM

Compound: CCCCCCCCCCCCOP(O)(O)=S [THIOPHOSPHORIC ACID DODECYL ESTER]
EC50 [4]: Not Active
IC50 [12]: Not Active
IC50 [6]: Not Active
EC50 [7]: Not Active
IC50 [8, 20]: 2840 nM
Ki [9]: 1300 nM

Compound: CCCCCCCCCCOP(O)(O)=S [THIOPHOSPHORIC ACID DECYL ESTER]
EC50 [4]: Not Active
IC50 [12]: Not Active
IC50 [6]: Not Active
EC50 [7]: Not Active
IC50 [8, 20]: 1220 nM
Ki [9]: 521 nM

Compound: CCCCCCCC/C=C/CCCCCCCCOP(O)(O)=S
EC50 (Homo sapiens [1]): 16 nM
IC50 [12]: Not Active
IC50 [6]: Not Active
EC50 [14]: 193 nM
EC50 [15]: 546 nM
IC50 [7]: Not Active
EC50 [13]: 244 nM
Emax (Homo sapiens [2]): 1.12%
Emax [16]: 30%
IC50 (Homo sapiens [3]): 18 nM

Compound: CCCCC/C=C/CCCOP(=O)(O)O
EC50 [4]: Not Active
Ki [10]: 370 nM
IC50 [5]: > 10 µM
IC50 [11]: 830 nM
IC50 [6]: Not Active
EC50 [18]: > 10000 nM
EC50 [7]: Not Active
IC50 [8, 20]: 1300 nM
Ki [9]: 735 nM

Compound: CCCC/C=C/CCCCCCCCOP(O)(O)=S
EC50 [4]: Not Active
Ki [10]: 14 nM
IC50 [11]: 28 nM
IC50 [12]: Not Active
IC50 [6]: Not Active
EC50 [7]: Not Active
IC50 [8, 20]: 938 nM
EC50 [13]: 480 nM
Emax [16]: 40%
Ki [9]: 397 nM

Compound: Cc1noc(-c2ccc(CSCCC(=O)O)cc2)c1NC(=O)OC(C)c1ccccc1Cl (stereo not drawn)
EC50 [4]: Not Active
Ki ([17]; rh7777): Not Active
Ki [19]: 425 nM
Ki [10]: 148 nM
IC50 [5]: 0.762 µM
IC50 [11]: 301 nM
EC50 [6]: Not Active
IC50 [6]: Not Active
EC50 [7]: Not Active
IC50 [8, 20]: 3380 nM
Ki [9]: 1740 nM

Compound: CCCCCCCCCCCCCCOP(O)(O)=S [THIOPHOSPHORIC ACID TETRADECYL ESTER]
EC50 [4]: Not Active
IC50 [12]: Not Active
IC50 [6]: Not Active
EC50 [7]: Not Active
EC50 [8]: Not Active
IC50 ([8]; pc-3): Not Active

Compound: C=CCCCCCCCCOP(O)(O)=S
EC50 [4]: Not Active
IC50 [12]: Not Active
IC50 [6]: Not Active
EC50 [7]: Not Active
IC50 [8, 20]: 1000 nM
EC50 [13]: > 10000 nM
Ki [9]: 533 nM

The next lines start with results.

EC50 [4]: Not Active
IC50 [5]: > 10 µM
IC50 [6]: Not Active
EC50 [7]: Not Active
IC50 [8, 20]: 1510 nM
Compound: C=CCCCCCCCCOP(=O)(O)O
Ki [9]: 574 nM

EC50 (Homo sapiens [1]): 9 nM
Compound: CCCCCCCC/C=C/CCCCCCCC(=O)OCC(O)COP(=O)(O)O (stereo not drawn) [OLEOYL]
Emax (Homo sapiens [2]): 120%

EC50 [4]: Not Active
Ki [10]: 58 nM
IC50 [11]: 96 nM
IC50 [6]: Not Active
EC50 [7]: Not Active
IC50 [8, 20]: 241 nM
EC50 [13]: 397 nM
Compound: CCCC/C=C/CCCCCCCCOP(=O)(O)O
Ki [9]: 123 nM

EC50 [4]: Not Active
Ki ([17]; read-out: Ki): 3.55 µM
Ki [10]: 1120 nM
IC50 [5]: ~10 µM
IC50 [11]: 3100 nM
EC50 [6]: Not Active
IC50 [18]: 5.5 µM
EC50 [7]: Not Active
IC50 [8, 20]: 9670 nM
IC50 (Homo sapiens [3]): 33000 nM
Compound: CCCCCCCCCCCCCCP(=O)(O)O
Emax (Homo sapiens [2]): 0%
Ki [9]: 4620 nM

EC50 [4]: Not Active
Ki [10]: 303 nM
IC50 [11]: 654 nM
IC50 [12]: Not Active
EC50 [6]: Not Active
IC50 [6]: Not Active
EC50 [7]: Not Active
IC50 [8, 20]: 2640 nM
Compound: CCCCCCCCCCCCP(=O)(O)O
Ki [9]: 1270 nM

EC50 [4]: Not Active
IC50 [12]: Not Active
EC50 [6]: Not Active
IC50 [6]: Not Active
EC50 [7]: Not Active
IC50 [7]: Not Active
Compound: CCCCCCCC/C=C/CCCCCCCCOP(=O)(O)O
Emax [16]: 11%

EC50 [4]: Not Active
Ki [10]: 27 nM
IC50 [5]: > 10 µM
IC50 [11]: 32 nM
EC50 (Homo sapiens [1]): 1500 nM
IC50 [6]: Not Active
EC50 [18]: 717 nM
EC50 [7]: Not Active
IC50 [8, 20]: 916 nM
IC50 (Homo sapiens [3]): 700 nM
Compound: CC/C=C/CCCCCCCCOP(=O)(O)O
Emax (Homo sapiens [2]): 89%
Ki [9]: 390 nM

EC50 [4]: Not Active
Ki [19]: 1350 nM
Ki [10]: 61 nM
IC50 [5]: 2.8 µM
IC50 [11]: 128 nM
EC50 (Homo sapiens [1]): 250 nM
IC50 [6]: Not Active
EC50 [7]: Not Active
IC50 (Homo sapiens [3]): 160 nM
Compound: CCCCCCCCCCCCOP(=O)(O)O [PHOSPHORIC ACID MONODODECYL ESTER]
Emax (Homo sapiens [2]): 94%

EC50 [4]: Not Active
Ki [10]: 121 nM
IC50 [11]: 384 nM
IC50 [12]: Not Active
IC50 [6]: Not Active
EC50 [7]: Not Active
Compound: CCCCCCCCCCOP(=O)(O)O [PHOSPHORIC ACID MONODECYL ESTER]

EC50 [4]: Not Active
Ki [10]: 40 nM
IC50 [11]: 103 nM
IC50 [6]: Not Active
EC50 [7]: Not Active
EC50 [13]: 4100 nM
Compound: CC/C=C/CCCCCCCCCCOP(=O)(O)O
